Data on 14 compounds can be found in ChEMBL document CHEMBL1155646, “Kinmoonosides A-C, three new cytotoxic saponins from the fruits of Acacia concinna, a medicinal plant collected in myanmar” (2000).

In this assay the test system is HT-1080. The experiment in a line: Cytotoxicity against human HT1080 cells by 3-(4,5-dimethylthiazol-2-yl)-[…] bromide assay. It counts as functional. To be noted: read-out: ED50 (the source's name). The procedure, abridged: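 Human HT-1080 fibrosarcoma cells were tested in a standard tetrazolium (MTT) viability assay following an earlier published protocol. Potency was reported as ED50, given in µg/mL and also converted to µM.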

On to `C[C@H]1O[C@@H](OC[C@H]2O[C@@H](O[C@H]3CC[C@]4(C)[C@H]5CC=C6[C@@H]7CC(C)(C)[C@@H](O)C[C@]7(C(=O)O)[C@H](O)C[C@@]6(C)[C@]5(C)CC[C@H]4C3(C)C)[C@H](O[C@@H]3O[C@H](CO)[C@@H](O)[C@H](O)[C@H]3O)[C@@H](O)[C@@H]2O)[C@H](O[C@@H]2OC[C@@H](O)[C@H](O)[C@H]2O)[C@@H](O)[C@H]1O`, for which the EC50 is more than 100 µg/mL. In the case of `C=CC1(C)CCC(C(CO)C(=O)O)O1` (centres undefined), the EC50 was more than 100 µg/mL.

For the compound `C=CC(C)(O)CC/C=C(\CO)C(=O)O[C@H]1[C@H](O)[C@@H](O)C(O)O[C@@H]1C` (some centres undefined), the EC50 is more than 100 µg/mL.

In the case of `C=CC(C)(CC/C=C(\CO)C(=O)O)O[C@@H]1O[C@H](C)[C@@H](O)[C@H](O)[C@H]1O` (some centres undefined), the EC50 was more than 100 µg/mL.

With `CC1(C)C[C@H]2C3=CC[C@@H]4[C@@]5(C)CC[C@H](O[C@@H]6O[C@H](CO[C@@H]7OC[C@H](O)[C@H](O)[C@H]7O[C@@H]7OC[C@@H](O)[C@H](O)[C@H]7O)[C@@H](O)[C@H](O)[C@H]6O[C@@H]6O[C@H](CO)[C@@H](O)[C@H](O)[C@H]6O)C(C)(C)[C@@H]5CC[C@@]4(C)[C@]3(C)C[C@@H](O)[C@@]23C[C@@H]1OC3=O`, the EC50 is more than 100 µg/mL. In the case of `C=CC(C)(O)CC/C=C(\CO)C(=O)O[C@H]1C[C@]2(C(=O)O[C@@H]3O[C@H](CO)[C@@H](O)[C@H](O)[C@H]3O[C@@H]3O[C@@H](C)[C@H](O[C@H]4O[C@@H](CO)[C@H](O)[C@H]4O)[C@@H](O[C@@H]4O[C@H](CO)[C@@H](O)[C@H](O)[C@H]4O)[C@H]3O)[C@H](O)C[C@]3(C)C(=CC[C@@H]4[C@@]5(C)CC[C@H](O[C@@H]6O[C@H](CO[C@@H]7OC[C@H](O)[C@H](O)[C@H]7O)[C@@H](O)[C@H](O)[C@H]6O[C@@H]6O[C@H](CO)[C@@H](O)[C@H](O)[C@H]6O)C(C)(C)[C@@H]5CC[C@]43C)[C@@H]2CC1(C)C` (some centres undefined), the EC50 worked out at 2830 nM. The value for `CC1(C)C[C@H]2C3=CC[C@@H]4[C@@]5(C)CC[C@H](O[C@@H]6O[C@H](CO[C@@H]7OC[C@H](O)[C@H](O)[C@H]7O)[C@@H](O)[C@H](O)[C@H]6O[C@@H]6O[C@H](CO)[C@@H](O)[C@H](O)[C@H]6O)C(C)(C)[C@@H]5CC[C@@]4(C)[C@]3(C)C[C@@H](O)[C@@]2(C(=O)O)C[C@@H]1O` was more than 100 µg/mL; that for `CC(=O)N[C@H]1[C@H](O[C@H]2CC[C@]3(C)[C@H]4CC=C5[C@@H]6CC(C)(C)[C@@H](O)C[C@]6(C(=O)O)[C@H](O)C[C@@]5(C)[C@]4(C)CC[C@H]3C2(C)C)O[C@H](CO[C@@H]2OC[C@H](O)[C@H](O)[C@H]2O)[C@@H](O)[C@@H]1O` was more than 100 µg/mL; that for `C=CC(C)(CC/C=C(\C)C(=O)O)O[C@@H]1O[C@H](C)[C@@H](O)[C@H](O)[C@H]1O` (mixture of isomers) was more than 100 µg/mL. To `O=c1[nH]cc(F)c(=O)[nH]1` [FLUOROURACIL] belongs 8000 nM; to `C=CC(C)(O)CC/C=C(\CO)C(=O)O[C@H]1[C@H](O)[C@@H](O)[C@H](O[C@](C)(C=C)CC/C=C(\CO)C(=O)O[C@H]2C[C@]3(C(=O)O[C@@H]4O[C@H](CO)[C@@H](O)[C@H](O)[C@H]4O[C@@H]4O[C@@H](C)[C@H](O[C@H]5O[C@@H](CO)[C@H](O)[C@H]5O)[C@@H](O[C@@H]5O[C@H](CO)[C@@H](O)[C@H](O)[C@H]5O)[C@H]4O)[C@H](O)C[C@]4(C)C(=CC[C@@H]5[C@@]6(C)CC[C@H](O[C@@H]7O[C@H](CO[C@@H]8OC[C@H](O)[C@H](O)[C@H]8O)[C@@H](O)[C@H](O)[C@H]7O[C@@H]7O[C@H](CO)[C@@H](O)[C@H](O)[C@H]7O)C(C)(C)[C@@H]6CC[C@]54C)[C@@H]3CC2(C)C)O[C@@H]1C` (some centres undefined) [KINMOONOSIDE B], 910 nM; to `C=CC(C)(O)CC/C=C(\CO)C(=O)O[C@H]1[C@H](O)[C@@H](O)[C@H](O[C@@](C)(C=C)CC/C=C(\CO)C(=O)O[C@H]2C[C@]3(C(=O)O[C@@H]4O[C@H](CO)[C@@H](O)[C@H](O)[C@H]4O[C@@H]4O[C@@H](C)[C@H](O[C@H]5O[C@@H](CO)[C@H](O)[C@H]5O)[C@@H](O[C@@H]5O[C@H](CO)[C@@H](O)[C@H](O)[C@H]5O)[C@H]4O)[C@H](O)C[C@]4(C)C(=CC[C@@H]5[C@@]6(C)CC[C@H](O[C@@H]7O[C@H](CO[C@@H]8OC[C@H](O)[C@H](O)[C@H]8O)[C@@H](O)[C@H](O)[C@H]7O[C@@H]7O[C@H](CO)[C@@H](O)[C@H](O)[C@H]7O)C(C)(C)[C@@H]6CC[C@]54C)[C@@H]3CC2(C)C)O[C@@H]1C` (some centres undefined) [KINMOONOSIDES A], 700 nM. On to `C=CC(C)(O)CC/C=C(\C)C(=O)O` (centres undefined) [MENTHIAFOLIC ACID], for which the EC50 was more than 100 µg/mL. To `CC(=O)N[C@H]1[C@H](O[C@H]2CC[C@]3(C)[C@H]4CC=C5[C@@H]6CC(C)(C)[C@@H](O)C[C@]6(C(=O)O)[C@H](O)C[C@@]5(C)[C@]4(C)CC[C@H]3C2(C)C)O[C@H](CO[C@@H]2OC[C@H](O)[C@H](O)[C@H]2O[C@@H]2OC[C@@H](O)[C@H](O)[C@H]2O)[C@@H](O)[C@@H]1O` [PROSAPOGENIN 2] belongs more than 100 µg/mL.
